The source made the active and inactive calls. The rule behind the calls is not given here.
How the values were obtained:
DNA ligase 1 [1] = biological target: T1, DNA ligase 1 (Homo sapiens, UniProt P18858); assay: Inhibition of human recombinant DNA ligase 1 at 100 uM by fluorescence energy transfer-based DNA joining assay relative to control
In short: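 Fluorescence energy transfer joining of a nicked DNA substrate (10 pmol) by purified recombinant hLigI (0.25 pmol), run in duplicate with or without 100 µM candidate inhibitor.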

[2] = Partition coefficient, log P of the compound; format: physicochemical; details: octanol/water
DNA ligase 1 [3] = biological target: T1, DNA ligase 1; assay: Inhibition of human recombinant DNA ligase 1 in presence of 0.1% Triton X-100 by fluorescence energy transfer-based DNA joining assay relative to control
DNA ligase 1 [4] = biological target: T1, DNA ligase 1; assay: Inhibition of human recombinant DNA ligase 1 by radioactive gel-based ligation assay
In short: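 A 25-mer and a 5′-[32P]-labeled 18-mer were annealed to a complementary 44-mer to give a centrally nicked duplex. Labeled substrate (0.5 pmol) and hLigI (0.02 pmol) in ligation buffer were incubated with varying inhibitor concentrations for 30 min at 25 °C. Products were resolved on gels, and IC50 was derived from the concentration-dependence.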

DNA ligase 1 [5] = biological target: T1, DNA ligase 1; assay: Inhibition of human recombinant DNA ligase 1 using nicked DNA substrate by kinetic assay
In short: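 Initial ligation rates were measured with hLigI (0.05 pmol) and fluorescent nicked DNA substrate (0.5–100 pmol) at various inhibitor concentrations. Ki came from Lineweaver–Burk double-reciprocal plots and curve fitting.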

[6] = Growth inhibition of human MCF10A cells at 50 uM by MTT assay relative to control; format: cell-based; details: MCF-10A
HCT-116 = assay: Growth inhibition of human HCT116 cells at 50 uM by MTT assay relative to control; format: functional, cell-based
DNA = assay: Inhibition of ethidium bromide binding to DNA at 100 uM

T1 sequence (P18858 whole entry): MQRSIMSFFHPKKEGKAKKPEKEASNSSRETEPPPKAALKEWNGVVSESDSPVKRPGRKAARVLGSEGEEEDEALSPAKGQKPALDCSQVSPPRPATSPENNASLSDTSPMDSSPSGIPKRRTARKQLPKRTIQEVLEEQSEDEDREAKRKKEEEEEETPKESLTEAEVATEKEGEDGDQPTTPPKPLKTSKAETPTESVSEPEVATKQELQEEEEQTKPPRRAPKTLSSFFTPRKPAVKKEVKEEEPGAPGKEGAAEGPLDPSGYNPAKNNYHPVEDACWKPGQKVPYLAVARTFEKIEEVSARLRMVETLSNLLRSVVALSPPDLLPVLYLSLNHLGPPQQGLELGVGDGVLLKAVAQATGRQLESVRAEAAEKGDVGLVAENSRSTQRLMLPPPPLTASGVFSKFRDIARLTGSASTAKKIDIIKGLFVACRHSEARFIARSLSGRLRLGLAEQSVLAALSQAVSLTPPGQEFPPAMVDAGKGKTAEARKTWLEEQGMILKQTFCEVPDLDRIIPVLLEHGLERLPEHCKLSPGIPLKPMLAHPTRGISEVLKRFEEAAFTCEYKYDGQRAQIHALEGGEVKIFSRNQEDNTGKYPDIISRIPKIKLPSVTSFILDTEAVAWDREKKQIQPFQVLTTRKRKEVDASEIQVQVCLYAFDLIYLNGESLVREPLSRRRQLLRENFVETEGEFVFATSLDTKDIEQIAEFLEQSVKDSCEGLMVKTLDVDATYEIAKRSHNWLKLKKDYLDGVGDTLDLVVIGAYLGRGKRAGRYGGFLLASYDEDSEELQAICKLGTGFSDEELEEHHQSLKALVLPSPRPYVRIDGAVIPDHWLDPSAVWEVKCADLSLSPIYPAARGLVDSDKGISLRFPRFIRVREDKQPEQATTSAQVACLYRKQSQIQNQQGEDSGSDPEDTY

Row | SMILES | inhibition (DNA ligase 1 [1]) | logP [2] | Activity (DNA ligase 1 [3]) | IC50 (DNA ligase 1 [4]) | Ki (DNA ligase 1 [5]) | Activity (DNA) | inhibition (DNA ligase 1 [3]; concentration not given here) | growth inhibition [6] | growth inhibition (HCT-116)
1 | O=C1Nc2c(C(=O)O)cccc2C1=O | 59.3% | 0.24 | Active | 4 µM | 4 µM |  |  |  | 
2 | Cc1oc(C(=O)O)cc1CSCc1cc(C(=O)O)c(C)o1 | 91% | 1.87 | Active | 0.6 µM |  |  |  |  | 
3 | NS(=O)(=O)c1ccc(CCNC(=O)CCS(=O)(=O)c2ccc(Br)cc2)cc1 | 53.4% | 1.42 | Active | 8 µM |  |  |  |  | 
4 | O=C(O)CSc1cc(Cl)c2nonc2c1[N+](=O)[O-] | 60.6% | 2.15 | Active | 13 µM |  |  |  | 40% | 

More lines, in order of falling IC50 (DNA ligase 1 [4]), values ahead:

Row | inhibition (DNA ligase 1 [1]) | logP [2] | Activity (DNA ligase 1 [3]) | IC50 (DNA ligase 1 [4]) | Ki (DNA ligase 1 [5]) | Activity (DNA) | inhibition (DNA ligase 1 [3]; concentration not given here) | SMILES | growth inhibition [6] | growth inhibition (HCT-116)
5 | 52.5% | 1.78 |  | 25 µM |  |  | 39% | COc1ccc(-c2cnc3c(O)nc(O)nc3n2)cc1 | 70% | 40%
6 | 50.7% | 3.04 | Active | 25 µM |  |  |  | O=C(c1ccc(O)cc1)c1ccccc1O |  | 
7 | 59.8% | 4.84 |  | 12 µM |  | inactive |  | O=c1[nH]ncc(N/N=C\c2ccc(O)c([N+](=O)[O-])c2)c1Cl | 70% | 40%
8 | 60.5% | 1.92 | Active | 10 µM |  |  |  | CSc1ccc(C(=O)O)s1 |  | 
9 | 78.3% | 4.91 |  | 8 µM |  | inactive |  | Cc1c(Br)cc(NCC(=O)N/N=C\c2cc([N+](=O)[O-])ccc2O)cc1Br | 70% | 70%
